# Assay outcomes: PubChem BioAssay, several laboratories
# A selection: hits, their analogues and other compounds. The true share with any hit is near 3%.
# PKD1 kinase inh – inhibitors of human PKD1 kinase; 200,000 tested, 0.056% active; AID 797; PKD1 kinase fluorescence polarization assay; inhibition, % (concentration not given with the values); Q15139; in the data active means inhibition above about 50%
# Target sequence (Q15139 whole entry, looked up): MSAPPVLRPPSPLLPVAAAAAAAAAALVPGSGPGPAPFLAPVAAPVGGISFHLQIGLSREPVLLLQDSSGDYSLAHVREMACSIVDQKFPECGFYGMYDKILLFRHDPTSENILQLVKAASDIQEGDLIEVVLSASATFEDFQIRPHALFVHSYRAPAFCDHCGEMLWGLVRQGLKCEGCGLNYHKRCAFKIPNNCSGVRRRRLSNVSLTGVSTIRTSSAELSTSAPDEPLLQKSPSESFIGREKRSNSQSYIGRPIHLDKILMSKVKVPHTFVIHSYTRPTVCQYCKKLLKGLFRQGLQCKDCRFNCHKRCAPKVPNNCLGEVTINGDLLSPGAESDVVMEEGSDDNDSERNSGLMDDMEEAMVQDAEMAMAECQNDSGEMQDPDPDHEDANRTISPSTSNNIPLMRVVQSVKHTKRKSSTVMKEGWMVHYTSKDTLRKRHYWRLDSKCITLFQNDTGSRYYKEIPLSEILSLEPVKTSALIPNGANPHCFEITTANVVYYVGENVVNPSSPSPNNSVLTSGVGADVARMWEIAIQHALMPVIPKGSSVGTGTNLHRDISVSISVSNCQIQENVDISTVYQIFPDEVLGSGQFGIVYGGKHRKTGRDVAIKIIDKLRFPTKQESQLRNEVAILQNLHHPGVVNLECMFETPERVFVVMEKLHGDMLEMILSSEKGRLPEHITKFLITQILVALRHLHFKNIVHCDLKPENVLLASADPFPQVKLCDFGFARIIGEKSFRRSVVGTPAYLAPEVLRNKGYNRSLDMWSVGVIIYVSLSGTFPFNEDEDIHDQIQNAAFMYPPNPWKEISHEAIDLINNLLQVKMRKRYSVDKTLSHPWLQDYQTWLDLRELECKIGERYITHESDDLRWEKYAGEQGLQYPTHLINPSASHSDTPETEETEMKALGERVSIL
# ROMK mod – modulates human ROMK potassium channel activity. B-score at 10 µM. P48048. 130,000 tested, 2% active. Tet-inducible ROMK, thallium flux fluorescence; actives lie on both sides;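 active means signal ratio slope over the read window, or its plate-corrected B-score, at least 3 SD from the plate mean, either direction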;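 further: B-score of the F/F0 ratio slope over 7 to 12 s after thallium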
# KCC2 mod – modulates chloride dependent transport by human KCC2. KCC2 cells, thallium flux FluoZin-2 fluorescence. B-score of Tl+ flux slope (higher = more flux/activation; lower = inhibition) at 10 µM. 190,000 tested, 2.2% active. AID 1456;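 active means thallium flux slope and its plate-corrected score both differing from the plate sample mean at a set confidence after two filtering rounds, in either direction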;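 further: slope of fluorescence scaled to starting intensity during 10 to 20 s after thallium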
# Rad51 HR inh – Rad51 (human) homologous recombination inhibition; inhibition, % at 10 µM; hRad51 DNA strand exchange, fluorescence dequenching; Q06609; 200,000 tested, 0.085% active; AID 1385;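 active means inhibition above 40% at the single screening dose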
#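 material = hRad51 filaments on single-stranded DNA | reagent = Donor/quencher-labelled 47-bp dsDNA substrate | compound = 10 µM final, single point | schedule = strand-exchange reaction 15 min at room temperature | measured by = fluorescein emission 520 nm, excitation 485 nm | read-out basis = % inhibition versus plate control and blank means | benchmarks = plate controls and plate blanks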
# KCC2 secondary – confirmation of human KCC2 transport modulators. 3,700 tested, 15% active. normalised thallium flux (F/F0 slope) at 10 µM. AID 1713. HEK293-KCC2, thallium flux, FluoZin2 fluorescence; stronger effect = higher value. shares compounds with KCC2 mod;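 active means thallium flux slope above the same plate's solvent-only control mean plus 3 SD; inconclusive means the two replicate wells disagree; inactive means no significant difference from solvent-only control wells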
# KCC2 bumet counter – bumetanide-insensitive thallium flux in KCC2 cells with ouabain, counter-screen. shares compounds with KCC2 mod. HEK293-KCC2 + bumetanide/ouabain, thallium flux FluoZin2; stronger effect = higher value. normalized thallium flux at 10 µM. 3,700 tested, 49% active;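 active means thallium entry rate above the same plate's blocked-transporter control wells by more than 3 SD; inconclusive means the two repeat wells disagree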;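 further: raw slope of fluorescence over initial fluorescence between 10 and 20 s after thallium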
# KCC2 secondary2 – confirmation of human KCC2 transport modulators. shares compounds with KCC2 mod. AID 1715. 3,700 tested, 23% active. normalized thallium flux at 10 µM. HEK293-KCC2, thallium flux FluoZin2 fluorescence; actives lie on both sides; F/F0 rise rate, 10–20 s post-thallium;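 active means thallium flux slope more than 3 SD above or below the plate's solvent-only control mean, mostly below; inconclusive means the two repeat wells disagreed; inactive means no significant shift from solvent-only controls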
# HEK293 Tl flux – counter-screen for KCC2 modulators: effect in parental HEK293 cells; shares compounds with KCC2 mod; thallium flux FluoZin2, ouabain; baseline-ratio fluorescence slope, 10–20 s after thallium; thallium flux rate (normalised fluorescence) at 10 µM; 3,700 tested, 46% active;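 active means thallium flux rate significantly above the same plate's solvent-only control wells, beyond their mean plus 3 SD; inconclusive means the two replicate wells gave conflicting results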
# KCC2 ouabain – confirmation of human KCC2 modulators with ouabain; shares compounds with KCC2 mod; HEK293-KCC2, thallium flux FluoZin2 fluorescence; bidirectional: low = inhibitor, high = activator; raw Tl+ flux slope (below DMSO = inhibition, above = activation) at 10 µM; 3,700 tested, 48% active; AID 1717;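 active means thallium flux slope beyond 3 SD from same-plate DMSO control mean in most replicates, usually higher, sometimes lower; inconclusive means repeat tests gave conflicting results; inactive means no significant difference from controls in most replicates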;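 further: slope of initial-normalized fluorescence between seconds 10 and 20 after thallium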
# HEK293 Tl flux2 – acts in parental HEK cells, second KCC2 counter-screen; shares compounds with KCC2 mod; HEK293 parental, thallium flux FluoZin-2 fluorescence slope; thallium flux slope at 10 µM; 3,700 tested, 33% active; AID 1718;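 active means thallium flux slope above the same plate's solvent-control mean plus 3 SD in both duplicate wells; inconclusive means duplicate wells that disagreed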;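 further: run without ouabain in cells lacking the KCC2 cotransporter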
# A number is an active result; n = inactive; u = inconclusive; x = no result shown.
SMILES,PKD1 kinase inh,ROMK mod,KCC2 mod,Rad51 HR inh,KCC2 secondary,KCC2 bumet counter,KCC2 secondary2,HEK293 Tl flux,KCC2 ouabain,HEK293 Tl flux2
CC(C)Nc1nc(NC(C)(C)C)nc(Oc2ccc(=O)n(C)n2)n1,n,n,n,n,x,x,x,x,x,x
O=C(CCN1C(=O)c2ccccc2S1(=O)=O)Nc1cccc2ccccc12,n,n,n,n,x,x,x,x,x,x
CCc1ccc(CN2CCCC(CCC(=O)N3CCN(c4ccccn4)CC3)C2)o1 (stereo not drawn),x,x,n,n,x,x,x,x,x,x
Cc1ccc(C)c(S(=O)(=O)N2CCN(CC(=O)N3CCc4ccccc4C3)CC2)c1,n,n,-4.1,n,n,n,n,n,0.022,u
CCOC(=O)N1CCN(C(=S)NC(=O)c2ccc(F)cc2)CC1,n,n,4.2,n,n,0.011,n,0.013,n,0.016
CC1(C)Cc2c(C#N)c(N3CCN(C(=O)c4ccco4)CC3)nc(Cc3ccccc3)c2CO1,n,n,x,n,n,n,n,u,0.0171,n
CCCC(=O)NC(c1ccc2c(c1)OCO2)c1cc(Cl)c2cccnc2c1O (stereo not drawn),n,n,4.1,n,n,n,n,n,n,n
COc1ccc(-n2c(=S)[nH]c3sc(-c4ccccc4)cc3c2=O)c(OC)c1,x,n,9.49,n,0.0141,0.0268,0.0246,0.02,u,n
O=C1NC(=O)/C(=C\c2ccc(Oc3cnccn3)cc2)S1,n,n,n,n,x,x,x,x,x,x
O=C(c1ccc(Cl)cc1)c1cn[nH]c1-c1ccccc1O,n,n,n,n,x,x,x,x,x,x
CCCSc1nc2c(c(=O)[nH]c(=O)n2C)n1C,n,x,11,n,n,n,n,n,n,n
CCCN1CCN(C(=S)Nc2ccc([N+](=O)[O-])cc2)CC1,n,x,n,n,x,x,x,x,x,x
O=C(c1cccnc1)N1CCC(Oc2ccc(C(=O)N3CCCC(O)C3)cc2)CC1 (stereo not drawn),n,n,x,x,x,x,x,x,x,x
O=C(NCc1ccco1)c1cccn2c(=O)c3cc4ccccc4cc3nc12,n,n,n,x,x,x,x,x,x,x
COc1ccc(-c2cc(C)nc(SCc3cccc(C(=O)O)c3)n2)cc1,n,n,-4.84,n,n,0.0126,n,0.00899,n,u
CC(C)n1c(-c2ccc(N(C)C)cc2)nc2ccccc21,n,x,-3.32,n,n,n,n,u,n,n
CC1C(c2ccccc2)N(C)C(c2ccccc2)C(C)C1(O)C#Cc1ccccc1 (stereo not drawn),n,x,n,x,x,x,x,x,x,x
CCCCOC(=O)C[N+](C)(C)CCOC1CC2CCC1(C)C2(C)C (stereo not drawn),n,x,n,n,x,x,x,x,x,x
C/C(=N\NC(=O)c1ccc(Br)cc1)C1C(=O)c2ccccc2C1=O,n,n,-5.38,n,n,n,0.0228,n,u,n
COc1cccc(Oc2nc(-c3ccncc3)nc3ccccc23)c1,x,x,n,n,x,x,x,x,x,x
COCCNC(=O)/C(C#N)=c1\s/c(=C\c2ccccc2OC(F)F)c(=O)n1Cc1ccccc1,n,n,n,x,x,x,x,x,x,x
O=C(Cc1cccc2ccccc12)N/N=C/c1ccc(Sc2cccc3cccnc23)o1,n,n,10,x,n,0.013,n,0.011,0.025,0.013
CCN(CC(=O)Nc1ccccc1Br)C1CCCCC1,n,n,n,n,x,x,x,x,x,x
Cc1ccc(Nc2nc3c(c(=O)[nH]c(=O)n3C)n2Cc2ccc(F)cc2)cc1,n,x,n,n,x,x,x,x,x,x
CC1(C(=O)NC(=S)N(CCC#N)c2ccccc2)CC1(Cl)Cl (stereo not drawn),n,n,n,n,x,x,x,x,x,x
Cc1ccc(NC2=C(NC(=O)c3ccccc3)C(=O)c3ccccc3C2=O)cc1Cl,n,x,n,n,x,x,x,x,x,x
